From ChEMBL document CHEMBL1124455, “Benzodiazepine receptor binding activity of 6,9-disubstituted purines” (J Med Chem, 1989)

What was measured:
[1] = molecular target: T1, GABA-A receptor; anion channel (Rattus norvegicus) (UniProt O09028+P15431+P18506+P18508+P19969+P20236+P23574+P23576+P28471+P28473+P30191+P62813+P63079+P63138+Q91ZM7+Q9ES14); experiment: The percent inhibition of [3H]diazepam binding to the benzodiazepine receptor of rat brain elicited by 100 uM of compound
Rattus norvegicus [2] = experiment: Effect on conflict responding in Long-Evans rats when 5 mg/kg was administered by oral gavage in a modified Geller-Seifter conflict schedule.; type: functional
Method in brief: (§1)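 Rats on a modified Geller-Seifter operant conflict schedule were dosed by oral gavage as a 0.5% methylcellulose suspension 60 min before the session. Shock was 0.00 mA for the first response in each conflict period, rising 0.05 mA with each further response. The value is the percent change in conflict responses from the preceding day, as mean and SEM of at least four rats.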

Rattus norvegicus [3] = experiment: Effect on conflict responding in Long-Evans rats when 25 mg/kg was administered by oral gavage in a modified Geller-Seifter conflict schedule.; type: functional
Method in brief: (§2)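 Rats run on a modified Geller-Seifter conflict schedule. Shock was 0.00 mA for the first response of each conflict period, rising by 0.05 mA per successive response. 25 mg/kg given by oral gavage as a 0.5% methylcellulose suspension, 60 min before the operant session. Result is percent change in conflict responses versus the preceding day, mean and SEM, at least four rats.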

Rattus norvegicus [4] = experiment: Effect on conflict responding in Long-Evans rats when 10 mg/kg was administered by oral gavage in a modified Geller-Seifter conflict schedule.; type: functional; method in brief: as §1
[5] = molecular target: GABA-A receptor; anion channel; experiment: Concentration that inhibits binding of 1.5 nM [3H]diazepam to rat brain benzodiazepine receptor
Method in brief: (§3)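 Membranes from male Sprague-Dawley rat brain (110–220 g; cerebellum and pons medulla removed), homogenized in 0.32 M sucrose. The 30000g pellet was stored frozen and resuspended in Tris-HCl pH 7.5. Filtered on GF/C and washed with ice-cold buffer, then scintillation counted.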

Rattus norvegicus [6] = experiment: Effect on conflict responding in Long-Evans rats when 25 mg/kg was administered by oral gavage in a modified Geller-Seifter conflict schedule and the value ranges from -10 to + 13; type: functional; method in brief: as §2
[7] = molecular target: T1, GABA-A receptor; anion channel (Rattus norvegicus); experiment: Percent inhibition of [3H]diazepam binding to rat brain GABA-A benzodiazepine receptor at 100 uM
Method in brief: as §3, with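 “7.5. […]” for “7.5.”, “counted. Percent inhibition of specific binding at 100 μM; IC50 usually determined when >75%.” for “counted.”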

[8] = in the assay text read “10 uM” for “100 uM”

Compound C[C@H](c1ccccc1)n1cnc2c(N(C)C)ncnc21 has an inhibition [1] of 56%.

Compound CNC1=Nc2ccc(Cl)cc2C(c2ccccc2)=[N+]([O-])C1 [CHLORDIAZEPOXIDE] has a Change in conflict (Rattus norvegicus [2]) of 24%, a Change in conflict (Rattus norvegicus [3]) of 67% and a Change in conflict (Rattus norvegicus [4]) of 46%. For the same compound, the IC50 [5] was 0.2 µM.

Work on CN(C)c1ncnc2c1ncn2Cc1ccc(O)cc1 yielded an inhibition [1, 8] of 15%.

With c1ccc(Cn2cnc3c(N4CCCC4)ncnc32)cc1 the Change in conflict (Rattus norvegicus [3]) was 10% and the IC50 [5] was 16 µM.

CC(=O)Nc1ccc(Cn2cnc3c(N(C)C)ncnc32)cc1 gave an inhibition [1] of 22%.

For Cc1cccc(Cn2cnc3c(N(C)C)ncnc32)c1, the inhibition [1] was 62%.

Compound COc1ccccc1Cn1cnc2c(N(C)C)ncnc21 has an IC50 [5] of 20 µM.

With CN(C)c1ncnc2c1ncn2Cc1ccc(OCc2ccccc2)cc1 the inhibition [1] was 11%.

CN(c1ncnc2c1ncn2Cc1ccccc1)C1CCCC1 showed a Change in conflict (Rattus norvegicus [6]) of -10% and an IC50 [5] of 14 µM.

Compound CN(C)c1ncnc2c1ncn2Cc1cccc(F)c1 has an IC50 [5] of 7.3 µM.

Cc1ccc(Cn2cnc3c(N(C)C)ncnc32)cc1 showed an inhibition [1] of 22%.

CN(C)c1ncnc2c1ncn2Cc1ccccc1[N+](=O)[O-] was tested, and the inhibition [1, 8] was 48%.

CN(C)c1ncnc2c1ncn2Cc1cccc([N+](=O)[O-])c1 gave an inhibition [1] of 48%.

Work on CN(C)c1ncnc2c1ncn2CCCc1ccccc1 yielded an inhibition [1] of 0%.

In the case of OCCNc1ncnc2c1ncn2Cc1ccccc1, the inhibition [7] is reported as 73%.

Work on CN(C)c1ncnc2c1ncn2Cc1ccc(F)cc1 yielded an inhibition [1] of 23%.

CN(C)c1ncnc2c1ncn2Cc1ccc(Cl)cc1 showed an inhibition [1] of 24%.

With CN(C)c1ncnc2c1ncn2Cc1ccccc1Cl the IC50 [5] was 13 µM.

For Cc1ccccc1Cn1cnc2c(N(C)C)ncnc21, the inhibition [1] was 70%.

Compound CN(C)c1ncnc2nc[nH]c12 has an inhibition [1] of 57%.

CCN(CC)c1ncnc2c1ncn2Cc1ccccc1 showed an inhibition [1] of 83%.

CN(C)c1ncnc2c1ncn2Cc1ccccc1F was tested, and the Change in conflict (Rattus norvegicus [3]) was 17% and the IC50 [5] was 5.4 µM.

CCN(C)c1ncnc2c1ncn2Cc1ccccc1 gave an IC50 [5] of 19 µM.

CN(C)c1ncnc2c1ncn2C gave an inhibition [1] of 0%.

In the case of CN(C)c1ncnc2c1ncn2Cc1cccc(O)c1, the Change in conflict (Rattus norvegicus [3]) is reported as 2% and the IC50 [5] is reported as 1.2 µM.

For CN(C)c1ncnc2c1ncn2Cc1ccccc1N, the inhibition [1, 8] was 19%.

With CN(C)c1ncnc2c1ncn2Cc1ccc(C#N)cc1 the inhibition [1] was 26%.

Clc1ncnc2c1ncn2Cc1ccccc1 gave an inhibition [1] of 40%.

COc1ncnc2c1ncn2Cc1ccccc1 [9-BENZYL-6-METHOXY-9H-PURINE] was tested, and the Change in conflict (Rattus norvegicus [3]) was 26% and the IC50 [5] was 14 µM.

Compound CN(C)c1ncnc2c1ncn2Cc1cccc(N)c1 has a Change in conflict (Rattus norvegicus [3]) of 4% and an IC50 [5] of 0.9 µM.

Work on c1ccc(Cn2cnc3c(NC4CC4)ncnc32)cc1 yielded an inhibition [7] of 68%.

For CN(C)c1ncnc2c1ncn2Cc1ccc([N+](=O)[O-])cc1, the inhibition [1] was 23%.

Work on C[C@@H](c1ccccc1)n1cnc2c(N(C)C)ncnc21 yielded a Change in conflict (Rattus norvegicus [3]) of 5% and an IC50 [5] of 2.1 µM.

Compound CN(C)c1ncnc2c1ncn2Cc1cccc(I)c1 has an inhibition [1] of 64%.

With c1ccc(Cn2cnc3c(N4CCC4)ncnc32)cc1 the Change in conflict (Rattus norvegicus [3]) was -7% and the IC50 [5] was 15 µM.

With CN(C)c1ncnc2c1ncn2Cc1cccc(C#N)c1 the inhibition [1] was 70%.

CN(C)c1ncnc2c1ncn2Cc1ccccc1 showed a Change in conflict (Rattus norvegicus [3]) of -17% and an IC50 [5] of 13 µM.

Compound CN(C)c1ncnc2c1ncn2-c1ccccc1 has an inhibition [7] of 0%.

Compound CN(C)c1ncnc2c1ncn2C1Cc2ccccc2C1 has an inhibition [7] of 48%.

CN(C)c1ncnc2c1ncn2C1CCCc2ccccc21 (stereo unspecified) gave an IC50 [5] of 22 µM.

CN(C)c1ncnc2c1ncn2Cc1cccc(Cl)c1 showed an inhibition [1] of 59%.

Work on Oc1ncnc2c1ncn2Cc1ccccc1 yielded an IC50 [5] of 19 µM.

With CCNc1ncnc2c1ncn2Cc1ccccc1 the IC50 [5] was 19 µM.

Nc1ncnc2c1ncn2Cc1ccccc1 [9-BENZYL-9H-ADENINE] showed an IC50 [5] of 37 µM.

For CN(C)c1ncnc2c1ncn2CCc1ccccc1, the inhibition [1] was 0%.

CN(C)c1ncnc2c1ncn2Cc1cccc(Br)c1 gave an inhibition [1] of 63%.

CN(C)c1ncnc2c1ncn2Cc1cccc(CO)c1 showed a Change in conflict (Rattus norvegicus [3]) of 4% and an IC50 [5] of 5 µM.

CN(C)c1ncnc2c1ncn2Cc1ccc(N)cc1 was tested, and the inhibition [1] was 67%.

Compound CN(C)c1ncnc2c1ncn2Cc1cccc(OC(=O)C(C)(C)C)c1 has a Change in conflict (Rattus norvegicus [3]) of 6% and an IC50 [5] of 1.6 µM.

CSc1ncnc2c1ncn2Cc1ccccc1 was tested, and the Change in conflict (Rattus norvegicus [3]) was 13% and the IC50 [5] was 3.3 µM.

Work on CN(C)c1ncnc2c1ncn2C(c1ccccc1)c1ccccc1 yielded an IC50 [5] of 17 µM.

Compound c1ccc(Cn2cnc3cncnc32)cc1 has an inhibition [7] of 34%.

CN(C)c1ncnc2c1ncn2Cc1cccc(C(F)(F)F)c1 showed an inhibition [1] of 49%.

In the case of CC(=O)Oc1cccc(Cn2cnc3c(N(C)C)ncnc32)c1, the Change in conflict (Rattus norvegicus [3]) is reported as 2% and the IC50 [5] is reported as 0.44 µM.

COc1cccc(Cn2cnc3c(N(C)C)ncnc32)c1 was tested, and the inhibition [1] was 70%.

COc1ccc(Cn2cnc3c(N(C)C)ncnc32)cc1 showed an inhibition [1] of 0%.

Cn1cnc2c(ncn2Cc2ccccc2)c1=O showed a Change in conflict (Rattus norvegicus [3]) of -16% and an IC50 [5] of 15.5 µM.

CNc1ncnc2c1ncn2Cc1ccccc1 showed a Change in conflict (Rattus norvegicus [3]) of -3% and an IC50 [5] of 24 µM.
